Source: PubChem BioAssay (Johns Hopkins Ion Channel Center)
KCNK3 inh = human KCNK3 channel inhibition, primary screen; CHO-KCNK3 thallium flux, FluxOR fluorescence; hits give low values; B-score at 10 µM; 0.84% of 340,000 active;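 active = B-score under library mean minus 4 SD, starting fluorescence ratio at most library mean plus 5 SD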;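 also: more negative B-score means stronger inhibition of thallium flux through KCNK3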
Target sequence (O14649 whole entry, looked up): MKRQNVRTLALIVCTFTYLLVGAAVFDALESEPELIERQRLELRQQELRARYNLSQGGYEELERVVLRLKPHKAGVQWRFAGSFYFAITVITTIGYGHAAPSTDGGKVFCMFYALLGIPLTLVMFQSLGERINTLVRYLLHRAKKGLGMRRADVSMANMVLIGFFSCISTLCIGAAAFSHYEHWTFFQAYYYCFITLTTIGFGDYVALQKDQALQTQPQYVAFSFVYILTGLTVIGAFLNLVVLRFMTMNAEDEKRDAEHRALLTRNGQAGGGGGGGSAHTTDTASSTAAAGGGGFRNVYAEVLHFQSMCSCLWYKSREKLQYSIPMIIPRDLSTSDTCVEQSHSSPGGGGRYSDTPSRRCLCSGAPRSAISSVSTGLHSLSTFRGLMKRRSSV
hERG protect = shields human hERG channel from block by proarrhythmic agents; Q12809; CHO-hERG, FluxOR thallium flux, dofetilide IC70 present; 0.51% of 310,000 active; AID 1511; activation (rescue from dofetilide block), less the hit threshold, % at 10 µM;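 active = activation above the mean of controls blocked by dofetilide plus 5 SD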;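 also: thallium influx through hERG after potassium depolarization seen as dye fluorescence rise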
KCNK9 inh = blocks the human KCNK9 two-pore domain potassium channel; Q9NPC2; HEK293 KCNK9, FluxOR thallium flux fluorescence; hits give low values; B-score at 10 µM; 1.2% of 310,000 active; AID 488922;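 active = ratio B-score over 3 SD below the library mean, with starting fluorescence within 5 SD of its mean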;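 also: negative B-score means less thallium flux so channel inhibition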
KCNQ1 inh = human KCNQ1 channel inhibition; CHO-K1 KCNQ1, FluxOR thallium flux fluorescence; hits give high values; 1.3% of 310,000 active; B-score at 10 µM;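 active = compounds whose thallium flux B-score, printed positive for inhibition, exceeds three library SD while starting fluorescence stays within three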;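 also: channel opened by potassium depolarization with thallium stimulus after 20 min compound exposure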
KCNQ1 pot = potentiators or activators of human KCNQ1 potassium channel. P51787. CHO-K1 KCNQ1, thallium flux FluxOR fluorescence; hits give high values. B-score at 10 µM. 0.35% of 310,000 active;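 active = fluorescence ratio B-score, a plate-corrected score, at least three library SD, with initial intensity B-score within 5 SD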
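assay system = CHO-K1 cells stably expressing KCNQ1 | medium = assay buffer, equal DMSO in all wells | timing = 37 °C overnight plating, 90-min dark dye load, 20-min compound pretreatment | measured by = kinetic FluxOR thallium fluorescence, 10-s 1-Hz baseline, 110-s post-stimulus read | measure = fluorescence change relative to baseline, converted to B score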
KCNK9 inh conf = confirmation of human KCNK9 potassium channel inhibitors | shares compounds with KCNK9 inh | HEK293 KCNK9 cells, FluxOR thallium flux fluorescence | inhibition, % at 10 µM | 43% of 4,900 active;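 active = thallium signal inhibited by more than 5 SD of the compound-free buffer control wells, on both duplicate plates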;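 also: 0% = assay buffer control wells without compound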
Kir2-1 spec = mouse Kir2.1 off-target activity of KCNK9 modulators | shares compounds with KCNK9 inh | Kir2.1 cells, FluxOR thallium flux fluorescence | inhibition, % at 10 µM | 4% of 4,900 active | AID 492993;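 active = thallium signal drop more than 5 SD beyond the mean of the no-compound control wells, seen in both duplicate plates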;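 also: signal is fluorescence rise after thallium addition divided by baseline fluorescence; plate controls were assay buffer only for no effect and full block by chlorpromazine control for full effect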
KCNK9 uninduced = second counter-screen for KCNK9 modulators: effect in non-induced cells; AID 492997; non-induced KCNK9-HEK293, FluxOR thallium flux; 40% of 4,900 active; shares compounds with KCNK9 inh; inhibition, % at 10 µM;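 active = thallium signal drop beyond 5 SD of the untreated control mean, on both duplicate plates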;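 also: plate controls were buffer only IC0 wells for no effect and SID17386958 at its maximal inhibitory level for full effect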
* hit, by the source's call; i = inactive; x = no result shown. An excerpt weighted towards active compounds, which were near 3.1% of everything screened.

SMILES	KCNK3 inh	hERG protect	KCNK9 inh	KCNQ1 inh	KCNQ1 pot	KCNK9 inh conf	Kir2-1 spec	KCNK9 uninduced
Cc1ccc2nsnc2c1S(=O)(=O)N1CCN(Cc2ccc3c(c2)OCO3)CC1	i	0.3	i	i	i	i	i	i
Cc1cccc(-n2c(Cc3ccccc3)nnc2SCc2ccc([N+](=O)[O-])cc2)c1	i	-9.4	-13.5*	i	i	i	i	41.0%*
O=C(CSc1ncnc2c1oc1ccccc12)Nc1ccccc1C(F)(F)F	i	-13.1	i	i	i	x	x	x
CCCCn1c(SCC(=O)c2ccccc2)nc2ccsc2c1=O	i	-7.4	-15.8*	i	i	30.0%*	i	28.0%*
COc1cccc(COc2ccc3ccc(=O)oc3c2)c1	i	-7.2	i	i	i	x	x	x
CCc1ccccc1NC1c2ccccc2C(=O)N1Cc1ccco1 (stereo not given)	i	-11.1	i	i	i	x	x	x
CCOc1ccccc1OCCN1CCC(Cc2ccccc2)CC1	i	-12.1	i	i	i	i	i	i
CCC(C)(C)n1nnnc1C(C(C)C)N(Cc1ccco1)Cc1cc2cc3c(cc2[nH]c1=O)OCO3 (stereo not given)	i	-8.6	-10.4*	i	i	42.5%*	i	41.5%*
CC(C)(O)CN(C(=O)c1ccccc1)C1CCCCC1	i	x	x	x	x	x	x	x
CCCc1cc(C(=O)OCC(=O)N(CCC)c2c(N)n(Cc3ccccc3)c(=O)[nH]c2=O)sc1C	i	-14.6	i	i	i	x	x	x
CC(C)Cn1c(SC(C)C(=O)Nc2ccc3c(c2)OCCO3)nc2ccccc2c1=O (stereo not given)	i	-3.0	-8.46*	i	i	i	i	i
Cc1cc2ccccn2c1C(=O)c1nc(NCc2ccccc2)ncc1Cl	i	-7.0	i	i	i	i	i	25.5%*
Cc1ccc(S(=O)(=O)NC(CC(C)C)C(=O)N2CCC(C)CC2)cc1 (stereo not given)	i	-13.4	i	i	i	x	x	x
CC1=NN(c2ccccc2)C(=O)/C1=C\c1ccc(Oc2ccc([N+](=O)[O-])cc2[N+](=O)[O-])cc1	i	-0.2	i	i	i	i	i	i
Cc1ccc(S(=O)(=O)N2CCN(C(=O)CSc3ncc(C(F)(F)F)cc3Cl)CC2)cc1	i	-5.6	i	i	i	i	i	i
Cc1nnc(SCc2ccc(Cl)cc2)nc1/C=C/N(C)C	i	-12.2	i	i	i	i	i	i
O=C(CN1CCN(C(C(=O)Nc2ccc(Cl)cc2C(F)(F)F)c2ccccc2)CC1)NC1CC1 (stereo not given)	i	x	x	x	x	x	x	x
CSc1ccc(S(=O)(=O)NCCSC(C)(C)C)cc1	i	-11.6	i	i	i	x	x	x
Cc1ccc(C)n1-c1nn(S(=O)(=O)c2cccc(C(F)(F)F)c2)c2cccc(F)c12	i	0.1	-13.6*	i	i	60.0%*	i	30.5%*
CC(CCc1ccccc1)NC(=O)COC(=O)C1CCC(C(C)(C)C)CC1 (stereo not given)	i	-10.4	i	i	i	i	i	i
CC(=O)c1cccc(N2Cc3ccccc3C2=NC(=O)CCl)c1	i	-13.4	i	i	i	x	x	x
COc1ccc(NC(=O)Cc2ccc(Cl)cc2)cc1S(=O)(=O)N1CCCCC1	i	x	x	x	x	x	x	x
Fc1ccccc1NC(=S)N1CCC(c2ccccc2)C1 (stereo not given)	i	-7.6	i	i	i	x	x	x
Cc1cccc(N2CCN(C(=O)c3ccc4c(c3)c(C)c(C)n4C)CC2C)c1 (stereo not given)	i	-11.4	i	i	i	i	i	i
O=[N+]([O-])c1cccc(-c2cnc3ccccc3n2)c1	i	-9.4	i	i	i	x	x	x
CCOC(=O)N/N=C/c1cc(C)n(-c2cccc3ccccc23)c1C	i	-5.4	-8.31*	i	i	48.5%*	i	35.5%*
